Assay results as given in ChEMBL document CHEMBL1125428, “Development of 2,3-dihydro-6-(3-phenoxypropyl)-2-(2-phenylethyl)-5-benzofuranol (L-670,630) as a potent and orally active inhibitor of 5-lipoxygenase” (J Med Chem, 1992).

Assays:
Canis familiaris = species: Canis familiaris; assay: Effect on methemoglobin formation in canine venous blood containing heparin; assay type: functional, Canis lupus familiaris
Rattus norvegicus [1] = species: Rattus norvegicus; assay: Effective dose against antigen induced dyspnea in hyperactive inbred rat at a dose of […]; assay type: functional
Rattus norvegicus [2] = assay: Total radioactivity in tissues of male sd rats dosed orally with H-labeled compound at 21 mg/kg after 30 min in plasma; assay type: functional; conditions: route oral
Method in brief: (§1)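 Male Sprague-Dawley rats received ³H-labelled drug (phenoxy ring, 3.96 μCi/mg) in PEG-400 by gavage at 21 mg/kg. Animals were killed at 5, 15, 30 min and at 1, 2, 4, 24 and 48 h. Homogenates were pooled per group, and total radioactivity was measured as the mean of duplicate combustions, in μg equiv/g. Two or three rats were used per point, except one rat at 24 and 48 h.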

Rattus norvegicus [3] = assay: % compound was determined by the amount of radioactivity elute with H-labeled at 21 mg/kg after 5 min using RP-HPLC. at a dose of 380 ug/g in lung of male sd rat.; assay type: functional
Rattus norvegicus [4] = assay: Total radioactivity in tissues of male sd rats dosed orally with H-labeled compound at 21 mg/kg after 30 min in liver; assay type: functional; conditions: route oral; method in brief: as §1
Rattus norvegicus [5] = assay: Total radioactivity in tissues of male sd rats dosed intravenously with H-labeled compound at 21 mg/kg after 10 min in liver; assay type: functional; conditions: route intravenous
Method in brief: (§2)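 Male Sprague-Dawley rats given ³H compound iv via femoral vein in PEG-400, 21 mg/kg, 3.96 μCi/mg. Killed at 2, 10, 30 min, 1, 2 and 4 h. Total radioactivity measured by combustion of composited tissue homogenates, in duplicate. Two or three rats per time point, one at 10 and 30 min.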

Rattus norvegicus [6] = assay: Total radioactivity in tissues of male sd rats dosed intravenously with H-labeled compound at 21 mg/kg after 10 min in plasma; assay type: functional; conditions: route intravenous
Rattus norvegicus [7] = assay: Total radioactivity in tissues of male sd rats dosed intravenously with H-labeled compound at 21 mg/kg after 1 hr in kidney; assay type: functional; conditions: route intravenous; method in brief: as §2
Rattus norvegicus [8] = assay: Total radioactivity in tissues of male sd rats dosed intravenously with H-labeled compound at 21 mg/kg after 1 hr in liver; assay type: functional; conditions: route intravenous; method in brief: as §2
Rattus norvegicus [9] = assay: Total radioactivity in tissues of male sd rats dosed intravenously with H-labeled compound at 21 mg/kg after 1 hr in lung; assay type: functional; conditions: route intravenous; method in brief: as §2
Rattus norvegicus [10] = assay: Total radioactivity in tissues of male sd rats dosed intravenously with H-labeled compound at 21 mg/kg after 2 hr in kidney; assay type: functional; conditions: route intravenous; method in brief: as §2
Rattus norvegicus [11] = assay: Total radioactivity in tissues of male sd rats dosed intravenously with H-labeled compound at 21 mg/kg after 2 hr in liver; assay type: functional; conditions: route intravenous; method in brief: as §2
Rattus norvegicus [12] = assay: Total radioactivity in tissues of male sd rats dosed intravenously with H-labeled compound at 21 mg/kg after 2 min in liver; assay type: functional; conditions: route intravenous; method in brief: as §2
Rattus norvegicus [13] = assay: Total radioactivity in tissues of male sd rats dosed intravenously with H-labeled compound at 21 mg/kg after 2 min in lung; assay type: functional; conditions: route intravenous; method in brief: as §2
Rattus norvegicus [14] = assay: Total radioactivity in tissues of male sd rats dosed intravenously with H-labeled compound at 21 mg/kg after 2 min in plasma; assay type: functional; conditions: route intravenous
Rattus norvegicus [15] = assay: Total radioactivity in tissues of male sd rats dosed intravenously with H-labeled compound at 21 mg/kg after 30 min in kidney; assay type: functional; conditions: route intravenous; method in brief: as §2
Rattus norvegicus [16] = assay: Total radioactivity in tissues of male sd rats dosed intravenously with H-labeled compound at 21 mg/kg after 4 hr in kidney; assay type: functional; conditions: route intravenous; method in brief: as §2
Rattus norvegicus [17] = assay: Total radioactivity in tissues of male sd rats dosed orally with H-labeled compound at 21 mg/kg after 5 min in liver; assay type: functional; conditions: route oral; method in brief: as §1
Rattus norvegicus [18] = assay: Total radioactivity in tissues of male sd rats dosed orally with H-labeled compound at 21 mg/kg after 5 min in plasma; assay type: functional; conditions: route oral; method in brief: as §1
Rattus norvegicus [19] = assay: Total radioactivity in tissues of male sd rats dosed orally with H-labeled compound at 21 mg/kg after 48 hr in kidney; assay type: functional; conditions: route oral; method in brief: as §1
Rattus norvegicus [20] = assay: Total radioactivity in tissues of male sd rats dosed orally with H-labeled compound at 21 mg/kg after 48 hr in liver; assay type: functional; conditions: route oral; method in brief: as §1
Rattus norvegicus [21] = assay: Total radioactivity in tissues of male sd rats dosed orally with H-labeled compound at 21 mg/kg after 48 hr in plasma; assay type: functional; conditions: route oral; method in brief: as §1
Rattus norvegicus [22] = assay: Total radioactivity in tissues of male sd rats dosed orally with H-labeled compound at 21 mg/kg after 4 hr in kidney; assay type: functional; conditions: route oral; method in brief: as §1
Rattus norvegicus [23] = assay: Total radioactivity in tissues of male sd rats dosed orally with H-labeled compound at 21 mg/kg after 4 hr in liver; assay type: functional; conditions: route oral; method in brief: as §1
Rattus norvegicus [24] = assay: Total radioactivity in tissues of male sd rats dosed orally with H-labeled compound at 21 mg/kg after 4 hr in lung; assay type: functional; conditions: route oral; method in brief: as §1
Rattus norvegicus [25] = assay: Total radioactivity in tissues of male sd rats dosed orally with H-labeled compound at 21 mg/kg after 4 hr in plasma; assay type: functional; conditions: route oral; method in brief: as §1
Rattus norvegicus [26] = assay: Total radioactivity in tissues of male sd rats dosed orally with H-labeled compound at 21 mg/kg after 5 min in kidney; assay type: functional; conditions: route oral; method in brief: as §1
Rattus norvegicus [27] = assay: Total radioactivity in tissues of male sd rats dosed intravenously with H-labeled compound at 21 mg/kg after 4 hr in lung; assay type: functional; conditions: route intravenous
Method in brief: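 ³H label in the phenoxy ring, dissolved in PEG-400, specific activity 3.96 μCi/mg, given iv via femoral vein at 21 mg/kg to male Sprague-Dawley rats. Animals were killed at 2, 10, 30 min, 1, 2 and 4 h. Tissues from each group were pooled and homogenized, and total radioactivity was measured by combustion, averaged over duplicate combustions. Results are expressed as μg equiv/g. Two or three rats were used per time point.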

Rattus norvegicus [28] = assay: Total radioactivity in tissues of male sd rats dosed orally with H-labeled compound at 21 mg/kg after 15 min in liver; assay type: functional; conditions: route oral; method in brief: as §1
Rattus norvegicus [29] = assay: Total radioactivity in tissues of male sd rats dosed orally with H-labeled compound at 21 mg/kg after 15 min in plasma; assay type: functional; conditions: route oral; method in brief: as §1
Rattus norvegicus [30] = assay: Total radioactivity in tissues of male sd rats dosed orally with H-labeled compound at 21 mg/kg after 1 hr in liver; assay type: functional; conditions: route oral; method in brief: as §1
Rattus norvegicus [31] = assay: Total radioactivity in tissues of male sd rats dosed orally with H-labeled compound at 21 mg/kg after 1 hr in lung; assay type: functional; conditions: route oral; method in brief: as §1
Rattus norvegicus [32] = assay: Total radioactivity in tissues of male sd rats dosed orally with H-labeled compound at 21 mg/kg after 24 hr r in plasma; assay type: functional; conditions: route oral; method in brief: as §1
Rattus norvegicus [33] = species: Rattus norvegicus; assay: Percentage inhibition against antigen induced dyspnea in hyperactive inbred rat at a dose of […]; assay type: functional; conditions: dose 0.15 mg/kg
[34] = Measure of AUCpo/AUCiv x 100% of the parent compound before (free) and after (total) beta-glucuronidase treatment; total 54%; assay type: ADME, organism-based; conditions: in vivo, po; read-out: Bioavailabiility
[35] = Peak concentration of drug in rat plasma after oral dosing at 20 mg/kg. Concentration of parent compound was measured before (free) and after (total) beta-glucuronidase treatment; total 0.5 uM; assay type: ADME, organism-based; parameters: dose 20 mg/kg, route oral; conditions: read-out: Plasma level
Rattus norvegicus [36] = assay: Total radioactivity in tissues of male sd rats dosed orally with H-labeled compound at 21 mg/kg after 15 min in lung; assay type: functional; conditions: route oral; method in brief: as §1

Oc1cc2c(cc1CCCOc1ccccc1)OC(CCc1ccccc1)C2 (configuration not stated)
Formation (Canis familiaris): 4% | ED50 at […] (Rattus norvegicus [1]): 0.06 mg/kg | Total radioactivity (Rattus norvegicus [2]): 1.09 ug equiv g-1 | Activity (Rattus norvegicus [3]): 80.4% | Total radioactivity (Rattus norvegicus [4]): 3.92 ug equiv g-1 | Total radioactivity (Rattus norvegicus [5]): 143.94 ug equiv g-1 | Total radioactivity (Rattus norvegicus [6]): 9.65 ug equiv g-1 | Total radioactivity (Rattus norvegicus [7]): 11.78 ug equiv g-1 | Total radioactivity (Rattus norvegicus [8]): 26.77 ug equiv g-1 | Total radioactivity (Rattus norvegicus [9]): 40.77 ug equiv g-1 | Total radioactivity (Rattus norvegicus [10]): 1.24 ug equiv g-1 | Total radioactivity (Rattus norvegicus [11]): 3.31 ug equiv g-1 | Total radioactivity (Rattus norvegicus [12]): 142.77 ug equiv g-1 | Total radioactivity (Rattus norvegicus [13]): 100.78 ug equiv g-1 | Total radioactivity (Rattus norvegicus [14]): 10.34 ug equiv g-1 | Total radioactivity (Rattus norvegicus [15]): 22.75 ug equiv g-1 | Total radioactivity (Rattus norvegicus [16]): 2.82 ug equiv g-1 | Total radioactivity (Rattus norvegicus [17]): 12.12 ug equiv g-1 | Total radioactivity (Rattus norvegicus [18]): 7.74 ug equiv g-1 | Total radioactivity (Rattus norvegicus [19]): 0.03 ug equiv g-1 | Total radioactivity (Rattus norvegicus [20]): 0.11 ug equiv g-1 | Total radioactivity (Rattus norvegicus [21]): 0.82 ug equiv g-1 | Total radioactivity (Rattus norvegicus [22]): 2.75 ug equiv g-1 | Total radioactivity (Rattus norvegicus [23]): 13.77 ug equiv g-1 | Total radioactivity (Rattus norvegicus [24]): 1.74 ug equiv g-1 | Total radioactivity (Rattus norvegicus [25]): 3.27 ug equiv g-1 | Total radioactivity (Rattus norvegicus [26]): 9.12 ug equiv g-1 | Total radioactivity (Rattus norvegicus [27]): 5 ug equiv g-1 | Total radioactivity (Rattus norvegicus [28]): 7.82 ug equiv g-1 | Total radioactivity (Rattus norvegicus [29]): 1.08 ug equiv g-1 | Total radioactivity (Rattus norvegicus [30]): 10.93 ug equiv g-1 | Total radioactivity (Rattus norvegicus [31]): 3.58 ug equiv g-1 | Total radioactivity (Rattus norvegicus [32]): 0.64 ug equiv g-1 | inhibition in vivo at […] (Rattus norvegicus [33]): 55% | bioavailability [34]: 5% | Cmax [35]: 300 nM | Total radioactivity (Rattus norvegicus [36]): 190.97 ug equiv g-1
